Screening data from PubChem BioAssay.
The list is not random: actives were taken first. Their share in the collection is about 1.2%.
S1P3 ag = activates the human S1P3 receptor. S1P3 NFAT-BLA reporter cells, agonism, FRET ratio; relative to 1 µM S1P, basal subtracted. hit rate 0.1% among 60,000. Q99500. activation, % at 4.5 µM;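 active means activation above the screen-wide mean plus 3 SD, cut at about 4.5% in these data, passing the limit was not always enough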
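Measure – % activation relative to 1 µM S1P (100%), per plate · System – stable CHO line with human S1P3, Gα16, NFAT-BLA reporter · Timing – cells plated overnight, compound 4 h 37 °C, substrate 2 h RT · Technique – fluorescent BLA substrate, ex 405 nm, em 460/535 nm ratio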
PKA kinase inh = PKA (human) kinase inhibition | inhibition, % at 6 µM | PKA Kemptide phosphorylation, Kinase-Glo ATP luminescence | AID 524 | hit rate 0.1% among 65,000;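 active means inhibition above the screen-wide mean inhibition plus 3 SD, cut at about 21% in these data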
S1P1 ag-PAM = agonists and agonism potentiators of human S1P1 receptor | P21453 | S1P1 CRE-bla cells, forskolin, beta-lactamase FRET, potentiator mode; S1P1 agonist co-added at EC20, 2 nM; 100% = saturating reference agonist, 0% = basal | activation, % at 9.5 µM | hit rate 0.57% among 56,000;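 active means activation above a cutoff set at the mean activation of all tested compounds plus 3 SD, cut at about 54% in these data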;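 further: forskolin at 4 µM as EC80 and the EC20 agonist is SEW2871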
JNK3 inh = blocks human JNK3 kinase activity; AID 746; hit rate 0.61% among 60,000; purified JNK3 kinase activity, HTS; P53779; inhibition, % at 8 µM; in the data active means inhibition above about 17%
Target sequence (P53779 whole entry, looked up): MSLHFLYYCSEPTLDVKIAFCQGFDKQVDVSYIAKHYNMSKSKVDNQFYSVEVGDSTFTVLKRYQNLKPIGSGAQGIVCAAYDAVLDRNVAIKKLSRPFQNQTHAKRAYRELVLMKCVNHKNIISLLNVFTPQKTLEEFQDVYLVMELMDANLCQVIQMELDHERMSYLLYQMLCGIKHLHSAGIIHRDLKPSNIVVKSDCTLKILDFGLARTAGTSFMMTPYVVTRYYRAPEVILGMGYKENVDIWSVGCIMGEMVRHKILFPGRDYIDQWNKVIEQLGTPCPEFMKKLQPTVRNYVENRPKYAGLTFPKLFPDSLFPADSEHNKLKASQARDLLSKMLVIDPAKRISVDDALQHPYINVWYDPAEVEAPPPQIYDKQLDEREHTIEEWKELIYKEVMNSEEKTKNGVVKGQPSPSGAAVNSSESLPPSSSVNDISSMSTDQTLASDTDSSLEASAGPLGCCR
ROCK2 inh = blocks human Rho kinase 2 activity | O75116 | purified ROCK2, Kinase-Glo ATP depletion luminescence | inhibition, % at 6 µM | hit rate 0.35% among 60,000 | AID 604;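 active means inhibition above the screen-wide mean inhibition plus 3 SD, cut at about 18% in these data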
MMP13 inh = blocks human MMP13 activity; MMP-13 fTHP FRET cleavage, Mca fluorescence; inhibition, % at 4 µM; hit rate 0.07% among 65,000;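 active means inhibition above the mean of compound-free control plate wells plus 3 SD, cut at about 14% in these data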
Each line names hits and unclear results; the compound was inactive in the other large screens.

O=C(CCS(=O)(=O)c1ccc(Cl)cc1)N1CCN(S(=O)(=O)c2cccs2)CC1	none
CCOC(=O)Cn1c(=O)oc2cc(S(=O)(=O)N3CCc4ccccc43)ccc21	none
O=S(=O)(c1cccs1)N1CCN(CC(O)COc2cc(Cl)ccc2Cl)CC1 (configuration not stated)	S1P1 ag-PAM 66.0
N#Cc1c(/N=C/c2ccco2)sc2c1CCCCC2	ROCK2 inh 24.6
CCC1=C/C(=C/N(C)c2ccccc2)C(=O)S1	none
c1ccc(-c2n[nH]c3c2CCC3)cc1	JNK3 inh 18.0
CC(C)CCOC(=O)C1[C@H]2C(=O)N(Cc3cccs3)C[C@]23C=C[C@H]1O3 (some centres not stated)	none
O=C1CSC(c2cn(-c3ccccc3)nc2-c2cccs2)N1CC1CCCO1 (configuration not stated)	none
COc1ccc(NC(=O)CCCCn2c(=O)[nH]c3ccccc3c2=O)cc1	JNK3 inh 20.8
CCCn1c(=O)c2ccccc2n2c(SCc3c(C(=O)OCC)oc4ccccc34)nnc12	S1P3 ag 12.7
